# Source: ChEMBL document CHEMBL1131289, “2-Nitrophenylcarbamoyl-(S)-prolyl-(S)-3-(2-naphthyl)alanyl-N-benzyl-N - methylamide (SDZ NKT 343), a potent human NK1 tachykinin receptor antagonist with good oral analgesic activity in chronic pain models” (J Med Chem, 1998)
# pIC50, pKi: −log10 of the molar value.
# How the values were obtained:
# [1] = target: Substance-P receptor (Homo sapiens, UniProt P25103); assay: In vitro binding affinity towards Tachykinin receptor 1 by measuring its ability to displace [3H]SP (0.6 nM) binding to membranes from Cos-7 cells transiently transfected with the hNK-1R; format: cell membranes
# [2] = target: T1, Substance-P receptor (Cavia porcellus, UniProt P30547); assay: Tested for Tachykinin receptor 1 […] activity by measuring its ability to inhibit contractions evoked by [Sar9,Met(O2)11]-SP (4 nM) in guinea pig ileum; format: functional, tissue-based
# Outline: (§1)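 Guinea pig ileum contracted by [Sar9Met(O2)11]SP (4.0 nM), repeated at least five times until stable. Antagonist added 2 min before agonist; at least three concentrations, each tested three times. IC50 read from log10 concentration–response curve; mean ± SEM of three separate experiments.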
# [3] = tested on: Cavia porcellus; assay: In vivo inhibition of hyperalgesia at 30 mg/kg po dose and 3h after dosing in guinea pig; format: functional
# Outline: (§2)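 Guinea pigs got 1% carrageenan (100 μL) intraplantar in one hind paw. Mechanical hyperalgesia was read 24 h later, before dosing. Compound was given orally at 30 mg/kg in 10% DMSO in 1% tragacanth or as a microemulsion. Readings were taken at intervals up to 6 h, and the value is percentage reversal of predose hyperalgesia.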
# [4] = target: T1, Substance-P receptor; assay: Tachykinin receptor 1 antagonistic activity as inhibition of contractions evoked by 4 nM [Sar9,Met(O2)11]-SP in guinea pig ileum; format: functional, tissue-based; outline: as §1
# [5] = tested on: Cavia porcellus; assay: The compound was evaluated for its %inhibition of hyperalgesia at 30 mg/kg po dose and 1 hr after dosing; format: functional; outline: as §2
# [6] = species on record: Cavia porcellus; assay: The effective dose of compound used to inhibit 30% of hyperalgesia in guinea pig; format: functional
# Outline: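 Hyperalgesia was induced in guinea pigs with intraplantar 1% carrageenan (100 μL) in one hind paw. Mechanical hyperalgesia was assessed 24 h later, then oral doses were given in 10% DMSO/1% tragacanth or a microemulsion. ED30, the dose giving 30% inhibition of hyperalgesia, was taken from dose–response data 3 h after dosing (n = 3).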
# Substance-P receptor (Homo sapiens, UniProt P25103), sequence (P25103 whole entry): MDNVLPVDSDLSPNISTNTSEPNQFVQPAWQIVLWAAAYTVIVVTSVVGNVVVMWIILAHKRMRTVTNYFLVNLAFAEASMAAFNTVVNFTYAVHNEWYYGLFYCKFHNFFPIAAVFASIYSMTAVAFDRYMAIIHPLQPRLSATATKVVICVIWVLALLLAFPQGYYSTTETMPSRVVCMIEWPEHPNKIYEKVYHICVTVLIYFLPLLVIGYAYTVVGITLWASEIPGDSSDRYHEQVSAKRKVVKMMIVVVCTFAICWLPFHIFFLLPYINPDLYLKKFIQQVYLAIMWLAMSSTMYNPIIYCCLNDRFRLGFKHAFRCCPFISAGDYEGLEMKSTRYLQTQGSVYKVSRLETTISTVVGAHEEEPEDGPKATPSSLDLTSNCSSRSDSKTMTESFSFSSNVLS
# T1 sequence (P30547 whole entry): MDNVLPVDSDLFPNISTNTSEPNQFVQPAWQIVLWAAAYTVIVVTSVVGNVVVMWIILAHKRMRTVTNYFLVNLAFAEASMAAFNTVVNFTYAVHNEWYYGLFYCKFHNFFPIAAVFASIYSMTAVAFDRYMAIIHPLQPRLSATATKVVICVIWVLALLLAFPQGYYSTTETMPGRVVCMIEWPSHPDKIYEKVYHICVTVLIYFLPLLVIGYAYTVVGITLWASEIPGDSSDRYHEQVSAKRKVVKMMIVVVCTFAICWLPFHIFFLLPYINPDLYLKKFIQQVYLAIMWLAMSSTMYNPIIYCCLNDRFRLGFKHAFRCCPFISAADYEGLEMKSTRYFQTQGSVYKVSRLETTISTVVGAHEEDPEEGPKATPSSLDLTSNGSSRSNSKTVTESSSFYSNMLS
SMILES,pKi [1],also measured
CN(Cc1ccccc1)C(=O)[C@H](Cc1ccc(-c2ccccc2)cc1)NC(=O)[C@@H]1CCCN1/C(S)=N/Cc1ccccc1Cl,8.14,–
CN(Cc1ccccc1)C(=O)[C@H](CCc1ccccc1)NC(=O)[C@@H]1CCCN1/C(S)=N/Cc1ccccc1Cl,–,pIC50 [1]: 6.69
CN(Cc1ccccc1)C(=O)[C@H](Cc1ccc2ccccc2c1)NC(=O)[C@@H]1CCCN1C(=O)Nc1ccccc1O,8.59,–
CN(Cc1ccccc1)C(=O)[C@@H](NC(=O)[C@@H]1CCCN1C(=S)NCc1ccccc1Cl)C(c1ccccc1)c1ccccc1,7.53,–
CN(Cc1ccccc1)C(=O)[C@H](Cc1ccc(Cl)c(Cl)c1)NC(=O)[C@@H]1CCCN1/C(S)=N/Cc1ccccc1Cl,8.30,–
CN(Cc1ccccc1)C(=O)[C@H](Cc1ccccc1)NC(=O)[C@@H]1CCCN1C(=O)NCc1ccccc1Cl,–,pIC50 [1]: 6.23
CN(Cc1ccccc1)C(=O)[C@H](Cc1ccccc1)NC(=O)[C@@H]1CCCN1/C(S)=N/Cc1ccccc1,6.00,–
CC(=O)Nc1ccccc1NC(=O)N1CCC[C@H]1C(=O)N[C@@H](Cc1ccc2ccccc2c1)C(=O)N(C)Cc1ccccc1,–,pIC50 [2]: 8.12
CN(Cc1ccccc1)C(=O)[C@H](Cc1ccc2ccccc2c1)NC(=O)[C@@H]1CCCN1C(=O)Nc1ccccc1,9.06,inhibition in vivo at 30 mg/kg [3]: 26%; pIC50 [4]: 8.30
CN(Cc1ccccc1)C(=O)[C@H](Cc1ccc2ccccc2c1)NC(=O)[C@@H]1CCCN1C(=O)Nc1cccc([N+](=O)[O-])c1,8.64,–
CN(Cc1ccccc1)C(=O)[C@H](Cc1ccc2ccccc2c1)NC(=O)[C@@H]1CCCN1C(=O)Nc1ccc(F)cc1,8.66,pIC50 [4]: 7.76
CN(Cc1ccccc1)C(=O)[C@H](Cc1ccccc1)NC(=O)[C@@H]1CCCN1C(=S)NCc1ccccc1F,–,pIC50 [1]: 6.54
CN(Cc1ccccc1)C(=O)[C@H](Cc1ccccc1)NC(=O)[C@@H]1CCCN1C(=S)NCc1cc(C(F)(F)F)cc(C(F)(F)F)c1,7.10,–
CN(Cc1ccccc1)C(=O)[C@H](Cc1ccc2ccccc2c1)NC(=O)[C@@H]1CCCN1C(=O)Nc1ccccc1C(F)(F)F,7.74,–
CN(Cc1ccccc1)C(=O)[C@@H](Cc1ccccc1)NC(=O)[C@H]1CCCN1/C(S)=N/c1ccccc1Br,–,pIC50 [1]: 6.00
CN(Cc1ccccc1)C(=O)[C@H](Cc1cccc2ccccc12)NC(=O)[C@@H]1CCCN1/C(S)=N/Cc1ccccc1Cl,7.86,–
CN(Cc1ccccc1)C(=O)[C@H](Cc1c[nH]c2ccccc12)NC(=O)[C@@H]1CCCN1C(=S)NCc1ccccc1Cl,7.78,–
CN(Cc1ccccc1)C(=O)[C@H](Cc1ccccc1)NC(=O)[C@@H]1CCCN1/C(S)=N/Cc1ccccc1[N+](=O)[O-],7.11,–
CN(Cc1ccccc1)C(=O)[C@H](Cc1ccccc1)NC(=O)[C@@H]1CCCN1C(=N)NCc1ccccc1Cl,7.73,–
CN(Cc1ccccc1)C(=O)[C@H](Cc1ccc2ccccc2c1)NC(=O)[C@@H]1CCCN1C(=O)Nc1cccc(C(N)=O)c1,8.30,–
CN(Cc1ccccc1)C(=O)[C@H](Cc1ccc2ccccc2c1)NC(=O)[C@@H]1CCCN1C(=O)Nc1cccnc1,8.17,pIC50 [4]: 8.38; inhibition in vivo at 30 mg/kg [5]: 14%
CN(Cc1ccccc1)C(=O)[C@H](Cc1cn(C)c2ccccc12)NC(=O)[C@@H]1CCCN1/C(S)=N/Cc1ccccc1Cl,8.33,–
CN(Cc1ccccc1)C(=O)[C@H](Cc1ccc2ccccc2c1)NC(=O)[C@@H]1CCCN1C(=O)Nc1ccccc1F,8.46,–
CN(Cc1ccccc1)C(=O)[C@H](Cc1ccc2ccccc2c1)NC(=O)[C@@H]1CCCN1C(=O)Nc1ccccc1C(=O)O,6.76,–
CN(CCc1ccccc1)C(=O)[C@H](Cc1ccccc1)NC(=O)[C@@H]1CCCN1C(=S)NCc1ccccc1Cl,–,pIC50 [1]: 5.60
CN(Cc1ccccc1)C(=O)[C@H](Cc1ccc2ccccc2c1)NC(=O)[C@@H]1CCCN1C(=O)Nc1ccccc1CO,8.77,–
CN(Cc1cc(C(F)(F)F)cc(C(F)(F)F)c1)C(=O)[C@H](Cc1ccccc1)NC(=O)[C@@H]1CCCN1C(=S)NCc1ccccc1Cl,7.57,–

SMILES,pKi [1],also measured
CN(Cc1ccccc1)C(=O)[C@H](Cc1ccc2ccccc2c1)NC(=O)[C@@H]1CCCN1C(=O)Nc1ccccc1C(N)=O,9.10,ED30 [6]: 15.7 mg/kg; inhibition in vivo at 30 mg/kg [3]: 35%; pIC50 [4]: 8.72
CN(Cc1ccccc1)C(=O)[C@H](Cc1ccccc1)NC(=O)[C@@H]1CCCN1/C(S)=N/Cc1ccccc1C(F)(F)F,7.57,–
COCc1ccccc1NC(=O)N1CCC[C@H]1C(=O)N[C@@H](Cc1ccc2ccccc2c1)C(=O)N(C)Cc1ccccc1,9.00,ED30 [6]: 1.2 mg/kg; inhibition in vivo at 30 mg/kg [3]: 67%; pIC50 [4]: 8.92
CN(Cc1ccncc1)C(=O)[C@H](Cc1ccccc1)NC(=O)[C@@H]1CCCN1C(=S)NCc1ccccc1Cl,–,pIC50 [1]: 5.00
CN(Cc1ccccc1)C(=O)[C@H](Cc1ccc2ccccc2c1)NC(=O)[C@@H]1CCCN1C(=O)Nc1cccc(C#N)c1,8.38,inhibition in vivo at 30 mg/kg [3]: 38%; pIC50 [4]: 8.59
CN(Cc1ccccc1)C(=O)[C@H](Cc1ccc2ccccc2c1)NC(=O)[C@@H]1CCCN1C(=O)Nc1ccccc1C#N,8.96,ED30 [6]: 2.1 mg/kg; inhibition in vivo at 30 mg/kg [3]: 42%; pIC50 [4]: 9.00
CN(Cc1ccccc1)C(=O)[C@H](Cc1ccc2ccccc2c1)N(C)C(=O)[C@@H]1CCCN1C(=S)NCc1ccccc1Cl,8.77,–
CN(Cc1ccccc1)C(=O)[C@@H](Cc1ccccc1)NC(=O)[C@H]1CCCN1C(=S)Nc1ccccc1Cl,–,pIC50 [1]: 5.49
CN(Cc1ccccc1)C(=O)[C@H](Cc1ccc2ccccc2c1)NC(=O)[C@@H]1CCCN1C(=O)Nc1cccc(F)c1,9.15,inhibition in vivo at 30 mg/kg [3]: 10%; pIC50 [4]: 8.17
CN(C)C(=O)c1ccccc1NC(=O)N1CCC[C@H]1C(=O)N[C@@H](Cc1ccc2ccccc2c1)C(=O)N(C)Cc1ccccc1,8.21,–
CN(C(=O)[C@H](Cc1ccccc1)NC(=O)[C@@H]1CCCN1C(=S)NCc1ccccc1Cl)c1ccccc1,–,pIC50 [1]: 4.00
CN(Cc1ccccc1)C(=O)[C@H](Cc1ccc2ccccc2c1)NC(=O)[C@@H]1CCCN1C(=O)Nc1ccc(C#N)cc1,8.96,inhibition in vivo at 30 mg/kg [3]: 32%; pIC50 [4]: 8.62
Cc1ccccc1C/N=C(\S)N1CCC[C@H]1C(=O)N[C@@H](Cc1ccccc1)C(=O)N(C)Cc1ccccc1,–,pIC50 [1]: 6.39
CN(Cc1cccc2ccccc12)C(=O)[C@H](Cc1ccccc1)NC(=O)[C@@H]1CCCN1C(=S)NCc1ccccc1Cl,7.77,–
CN(Cc1ccc2ccccc2c1)C(=O)[C@H](Cc1ccccc1)NC(=O)[C@@H]1CCCN1/C(S)=N/Cc1ccccc1Cl,7.44,–
CN(Cc1ccccc1)C(=O)[C@H](Cc1ccc2ccccc2c1)NC(=O)[C@@H]1CCCN1C(=N)NCc1ccccc1Cl,9.30,–
CN(Cc1ccccc1)C(=O)[C@H](Cc1ccccc1)NC(=O)[C@@H]1CCCN1C(=S)NCc1ccccc1Br,7.53,–
CN(Cc1ccccc1)C(=O)[C@H](Cc1ccccc1)N(C)C(=O)[C@@H]1CCCN1/C(S)=N/Cc1ccccc1Cl,7.42,–
CN(Cc1ccccc1)C(=O)[C@H](Cc1ccc2ccccc2c1)NC(=O)[C@@H]1CCCN1C(=O)NCc1ccccc1Cl,8.64,–
CN(Cc1ccccc1)C(=O)[C@H](Cc1ccc2ccccc2c1)NC(=O)[C@@H]1CCCN1C(=O)Nc1ccccc1N,–,pIC50 [4]: 7.68
COC(=O)c1ccccc1NC(=O)N1CCC[C@H]1C(=O)N[C@@H](Cc1ccc2ccccc2c1)C(=O)N(C)Cc1ccccc1,9.52,pIC50 [4]: 8.22
CN(CCc1c[nH]c2ccccc12)C(=O)[C@H](Cc1ccccc1)NC(=O)[C@@H]1CCCN1/C(S)=N/Cc1ccccc1Cl,7.32,–
O=C(NCCc1c[nH]c2ccccc12)[C@H](Cc1ccccc1)NC(=O)[C@@H]1CCCN1C(=S)NCc1ccccc1Cl,–,pIC50 [1]: 5.43
CN(Cc1ccccc1)C(=O)[C@H](Cc1ccccc1)NC(=O)[C@@H]1CCCN1/C(S)=N/Cc1c(Cl)cccc1Cl,7.59,–
CNC(=O)c1ccccc1NC(=O)N1CCC[C@H]1C(=O)N[C@@H](Cc1ccc2ccccc2c1)C(=O)N(C)Cc1ccccc1,8.42,pIC50 [4]: 8.52
CN(Cc1ccccc1)C(=O)[C@H](Cc1ccccc1)NC(=O)[C@@H]1CCCN1C(=S)NCc1ccccc1Cl,7.52,–
"CN(Cc1ccccc1)C(=O)[C@H](Cc1ccccc1)NC(=O)[C@@H]1CCCN1C(=S)Nc1ccccc1 (single isomer, unassigned)",7.10,–
